Assay results: ChEMBL document CHEMBL1151705, “Novel azalides derived from 16-membered macrolides. Part II: Isolation of the linear 9-formylcarboxylic acid and its sequential macrocyclization with an amino alcohol or an azidoamine” (2008)
Converted amounts (≈) assume the structure as drawn.

Experiments:
Assay type in all cases: functional
Staphylococcus aureus [1] = assay: Antimicrobial activity against drug-susceptible Staphylococcus aureus 209P JC-1 after 20 hrs by agar dilution method; conditions: Staphylococcus aureus, 209P, 20 h; read-out: MIC
Method in brief: (§1)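 Agar dilution MIC. S. aureus seed culture was grown in sensitivity test broth. Cell suspension (about 10⁶ CFU/ml) was inoculated onto sensitivity disk agar with 5% horse blood and incubated at 37 °C for 20 h. MIC was the lowest drug concentration that prevented visible growth.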

Staphylococcus aureus [2] = assay: Antimicrobial activity against Staphylococcus aureus 5 expressing inducible ermB after 20 hrs by agar dilution method; conditions: Staphylococcus aureus, 20 h; read-out: MIC; method in brief: as §1
Staphylococcus aureus [3] = assay: Antimicrobial activity against drug-susceptible Staphylococcus aureus 2 after 20 hrs by agar dilution method; conditions: Staphylococcus aureus, 20 h; read-out: MIC; method in brief: as §1
Streptococcus pneumoniae [4] = assay: Antimicrobial activity against Streptococcus pneumoniae 9 expressing mefA after 20 hrs by agar dilution method; conditions: Streptococcus pneumoniae, 20 h; read-out: MIC
Method in brief: (§2)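 Streptococci, H. influenzae and M. catarrhalis were precultured on blood agar plates. Suspensions of about 10⁶ CFU/ml were inoculated onto sensitivity disk agar supplemented with 5% horse blood and incubated at 37 °C for 20 h. MIC was read as the lowest drug concentration with no visible growth.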

Streptococcus pneumoniae [5] = assay: Antimicrobial activity against Streptococcus pneumoniae 7 expressing inducible ermB after 20 hrs by agar dilution method; method in brief: as §2
Streptococcus pneumoniae [6] = assay: Antimicrobial activity against drug-susceptible Streptococcus pneumoniae DP1 Type1 after 20 hrs by agar dilution method; method in brief: as §2
Streptococcus pneumoniae [7] = assay: Antimicrobial activity against Streptococcus pneumoniae 10 expressing mefA after 20 hrs by agar dilution method; conditions: Streptococcus pneumoniae, 20 h; read-out: MIC; method in brief: as §2
Streptococcus pyogenes [8] = assay: Antimicrobial activity against drug-susceptible Streptococcus pyogenes 1 after 20 hrs by agar dilution method; conditions: Streptococcus pyogenes, 20 h; read-out: MIC; method in brief: as §2
Streptococcus pyogenes [9] = assay: Antimicrobial activity against Streptococcus pyogenes 3 expressing mefA after 20 hrs by agar dilution method; conditions: Streptococcus pyogenes, 20 h; read-out: MIC; method in brief: as §2
Haemophilus influenzae [10] = assay: Antimicrobial activity against drug-susceptible Haemophilus influenzae 4 after 20 hrs by agar dilution method; conditions: Haemophilus influenzae, 20 h; read-out: MIC; method in brief: as §2
Streptococcus pyogenes [11] = assay: Antimicrobial activity against Streptococcus pyogenes 2 constitutively expressing ermB after 20 hrs by agar dilution method; method in brief: as §2
Haemophilus influenzae [12] = assay: Antimicrobial activity against drug-susceptible Haemophilus influenzae 2 after 20 hrs by agar dilution method; conditions: Haemophilus influenzae, 20 h; read-out: MIC; method in brief: as §2
Streptococcus pneumoniae [13] = assay: Antimicrobial activity against Streptococcus pneumoniae 8 expressing inducible ermB after 20 hrs by agar dilution method; method in brief: as §2
Moraxella catarrhalis [14] = assay: Antimicrobial activity against drug-susceptible Moraxella catarrhalis 1 after 20 hrs by agar dilution method; conditions: Moraxella catarrhalis, 20 h; read-out: MIC; method in brief: as §2
Streptococcus pneumoniae [15] = assay: Antimicrobial activity against Streptococcus pneumoniae 6 constitutively expressing ermB after 20 hrs by agar dilution method; conditions: Streptococcus pneumoniae, 20 h; read-out: MIC; method in brief: as §2
Staphylococcus aureus [16] = assay: Antimicrobial activity against drug-susceptible Staphylococcus aureus 3 after 20 hrs by agar dilution method; conditions: Staphylococcus aureus, 20 h; read-out: MIC; method in brief: as §1
Staphylococcus aureus [17] = assay: Antimicrobial activity against Staphylococcus aureus 6 expressing inducible ermB after 20 hrs by agar dilution method; method in brief: as §1
Staphylococcus aureus [18] = assay: Antimicrobial activity against Staphylococcus aureus 4 constitutively expressing ermA after 20 hrs by agar dilution method; method in brief: as §1
Haemophilus influenzae [19] = assay: Antimicrobial activity against drug-susceptible Haemophilus influenzae 1 after 20 hrs by agar dilution method; conditions: Haemophilus influenzae, 20 h; read-out: MIC; method in brief: as §2
Haemophilus influenzae [20] = assay: Antimicrobial activity against drug-susceptible Haemophilus influenzae 3 after 20 hrs by agar dilution method; conditions: Haemophilus influenzae, 20 h; read-out: MIC; method in brief: as §2
Moraxella catarrhalis [21] = assay: Antimicrobial activity against drug-susceptible Moraxella catarrhalis 2 after 20 hrs by agar dilution method; conditions: Moraxella catarrhalis, 20 h; read-out: MIC; method in brief: as §2
Streptococcus pneumoniae [22] = assay: Antimicrobial activity against Streptococcus pneumoniae 5 constitutively expressing ermB/mefA after 20 hrs by agar dilution method; conditions: Streptococcus pneumoniae, 20 h; read-out: MIC; method in brief: as §2
Streptococcus pneumoniae [23] = assay: Antimicrobial activity against drug-susceptible Streptococcus pneumoniae 2 after 20 hrs by agar dilution method; conditions: Streptococcus pneumoniae, 20 h; read-out: MIC; method in brief: as §2
[24] = Streptococcus pneumoniae, 20 h, read-out: MIC

Row | SMILES | MIC (Staphylococcus aureus [1]) [µg/mL] | MIC (Staphylococcus aureus [2]) [µg/mL] | MIC (Staphylococcus aureus [3]) [µg/mL] | MIC (Streptococcus pneumoniae [4]) [µg/mL] | MIC (Streptococcus pneumoniae [7]) [µg/mL] | MIC (Streptococcus pyogenes [8]) [µg/mL] | MIC (Streptococcus pyogenes [9]) [µg/mL] | MIC (Haemophilus influenzae [10]) [µg/mL] | MIC (Streptococcus pyogenes [11]) [µg/mL] | MIC (Haemophilus influenzae [12]) [µg/mL] | MIC (Moraxella catarrhalis [14]) [µg/mL] | MIC (Streptococcus pneumoniae [15]) [µg/mL] | MIC (Staphylococcus aureus [16]) [µg/mL] | MIC (Staphylococcus aureus [17]) [µg/mL] | MIC (Staphylococcus aureus [18]) [µg/mL] | MIC (Haemophilus influenzae [19]) [µg/mL] | MIC (Haemophilus influenzae [20]) [µg/mL] | MIC (Moraxella catarrhalis [21]) [µg/mL] | MIC (Streptococcus pneumoniae [22]) [µg/mL] | MIC (Streptococcus pneumoniae [23]) [µg/mL] | other results
1 | CCOC(=O)[C@H]1[C@H](C)O[C@@H](O[C@H]2[C@H](N(C)C)[C@@H](O)[C@H](O[C@H]3[C@@H](CC=O)C[C@@H](C)[C@@H](OC(C)=O)CN(CCCCc4ccccc4)C[C@@H](C)OC(=O)C[C@@H](OC(=O)CC)[C@@H]3OC)O[C@@H]2C)C[C@@]1(C)OC(C)=O | 4 (≈ 3.97 µM) | 4 (≈ 3.97 µM) | > 128 | 2 (≈ 1.99 µM) | 2 (≈ 1.99 µM) | 2 (≈ 1.99 µM) | 4 (≈ 3.97 µM) | > 128 | > 128 | > 128 | 8 (≈ 7.94 µM) | > 128 | 4 (≈ 3.97 µM) | 8 (≈ 7.94 µM) | > 128 | > 128 | > 128 | > 128 | > 128 | 2 (≈ 1.99 µM) | MIC (Streptococcus pneumoniae [5]; [24]): > 128 µg/mL; MIC (Streptococcus pneumoniae [6]; [24]): 1 µg/mL (≈ 0.993 µM); MIC (Streptococcus pneumoniae [13]; [24]): > 128 µg/mL
2 | CCOC(=O)[C@H]1[C@H](C)O[C@@H](O[C@H]2[C@H](N(C)C)[C@@H](O)[C@H](O[C@H]3[C@@H](CC=O)C[C@@H](C)[C@@H](O)CN(CCCc4ccnc5ccccc45)CCCNC(=O)C[C@@H](OC(=O)CC)[C@@H]3OC)O[C@@H]2C)C[C@@]1(C)O | 0.5 (≈ 0.521 µM) | 0.5 (≈ 0.521 µM) | 1 (≈ 1.04 µM) | 0.13 (≈ 0.136 µM) | 0.13 (≈ 0.136 µM) | 0.25 (≈ 0.261 µM) | 1 (≈ 1.04 µM) | 8 (≈ 8.34 µM) | > 128 | 1 (≈ 1.04 µM) | 2 (≈ 2.09 µM) | > 128 | 0.5 (≈ 0.521 µM) | 0.5 (≈ 0.521 µM) | > 128 | 16 (≈ 16.7 µM) | 4 (≈ 4.17 µM) | 1 (≈ 1.04 µM) | > 128 | 0.13 (≈ 0.136 µM) | MIC (Streptococcus pneumoniae [5]; [24]): 16 µg/mL (≈ 16.7 µM); MIC (Streptococcus pneumoniae [6]; [24]): 0.06 µg/mL (≈ 0.0626 µM); MIC (Streptococcus pneumoniae [13]; [24]): 16 µg/mL (≈ 16.7 µM)
3 | CCOC(=O)[C@H]1[C@H](C)O[C@@H](O[C@H]2[C@H](N(C)C)[C@@H](O)[C@H](O[C@H]3[C@@H](CC=O)C[C@@H](C)[C@@H](O)CN(CCCCc4ccccc4)CCC(C)NC(=O)C[C@@H](OC(=O)CC)[C@@H]3OC)O[C@@H]2C)C[C@@]1(C)OC(C)=O (stereo in doubt; form 1) | 0.25 (≈ 0.256 µM) | 0.25 (≈ 0.256 µM) | 1 (≈ 1.02 µM) | 0.25 (≈ 0.256 µM) | 0.25 (≈ 0.256 µM) | 0.06 (≈ 0.0613 µM) | 0.25 (≈ 0.256 µM) | 4 (≈ 4.09 µM) | > 128 | 1 (≈ 1.02 µM) | 0.13 (≈ 0.133 µM) | > 128 | 0.25 (≈ 0.256 µM) | 0.5 (≈ 0.511 µM) | > 128 | 16 (≈ 16.4 µM) | 4 (≈ 4.09 µM) | 0.13 (≈ 0.133 µM) | > 128 | 0.13 (≈ 0.133 µM) | MIC (Streptococcus pneumoniae [5]): 128 µg/mL (≈ 131 µM); MIC (Streptococcus pneumoniae [6]): 0.06 µg/mL (≈ 0.0613 µM); MIC (Streptococcus pneumoniae [13]): 128 µg/mL (≈ 131 µM)
4 | CCC(=O)O[C@@H]1CC(=O)O[C@H](C)C/C=C/C=C/[C@H](OC(C)=O)[C@H](C)C[C@H](CC=O)[C@H](O[C@@H]2O[C@H](C)[C@@H](O[C@H]3C[C@@](C)(OC(C)=O)[C@@H](OC(=O)CC)[C@H](C)O3)[C@H](N(C)C)[C@H]2O)[C@H]1OC [MIOCAMYCIN] | 0.5 (≈ 0.557 µM) | 0.5 (≈ 0.557 µM) | 1 (≈ 1.11 µM) | 0.5 (≈ 0.557 µM) | 0.5 (≈ 0.557 µM) | 0.25 (≈ 0.278 µM) | 0.5 (≈ 0.557 µM) | 16 (≈ 17.8 µM) | > 128 | 2 (≈ 2.23 µM) | 1 (≈ 1.11 µM) | > 128 | 0.5 (≈ 0.557 µM) | 1 (≈ 1.11 µM) | > 128 | 64 (≈ 71.3 µM) | 32 (≈ 35.6 µM) | 2 (≈ 2.23 µM) | > 128 | 0.5 (≈ 0.557 µM) | MIC (Streptococcus pneumoniae [5]; [24]): 64 µg/mL (≈ 71.3 µM); MIC (Streptococcus pneumoniae [6]; [24]): 0.25 µg/mL (≈ 0.278 µM); MIC (Streptococcus pneumoniae [13]; [24]): 128 µg/mL (≈ 143 µM)
